For data set [1], the system named is Enterococcus faecalis. As to the kind of experiment: Antimicrobial activity against Enterococcus faecalis after 16 to 18 hrs by agar dilution method. The data set is classed as functional.
A short description of data set [2]: Cmax in Sprague-Dawley rat at 10 mg/kg, po. The class given is ADME, organism-based. Also noted: dose 10 mg/kg, route oral. As to conditions: in vivo. The essentials: (§1)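 Single dose given orally (10 or 50 mg/kg) or intravenously (10 mg/kg). Serial 300 µL blood samples were taken from the retrobulbar vein. Plasma was quantified by LC-MS. Parameters came from mean plasma concentration by non-compartmental analysis. F is absolute oral bioavailability, assuming linear pharmacokinetics.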

Data set [3] concerns Staphylococcus aureus. As to the kind of experiment: Antimicrobial activity against methicillin-susceptible Staphylococcus aureus after 16 to 18 hrs by agar dilution method. The data set is classed as functional.
The nature of data set [4]: Tmax in Sprague-Dawley rat at 50 mg/kg, po. The settings on record: in vivo. The class given is ADME, organism-based. Also noted: dose 50 mg/kg, route oral. Put shortly:
as §1

Data set [5] can be described thus: Elimination half life in Sprague-Dawley rat at 10 mg/kg, po. The data set is classed as ADME, organism-based. Also noted: dose 10 mg/kg, route oral. The settings on record: in vivo, read-out: beta t1/2 (converted). Put shortly:
as §1

The nature of data set [6]: Tmax in Sprague-Dawley rat at 10 mg/kg, po. The data set is classed as ADME, organism-based. Also noted: dose 10 mg/kg, route oral. The settings on record: in vivo. The essentials: as §1
Data set [7] concerns Streptococcus pneumoniae. As to the kind of experiment: Antimicrobial activity against sStreptococcus pneumoniae after 16 to 18 hrs by agar dilution method. The class given is functional.
Data set [8] concerns Rattus norvegicus. As to the kind of experiment: AUC (0 to infinity) in Sprague-Dawley rat at 10 mg/kg, po. The settings on record: in vivo. The class given is ADME, organism-based, Plasma. Also noted: time infinity, dose 10 mg/kg, route oral. The essentials: as §1
The nature of data set [9]: Elimination half life in Sprague-Dawley rat at 50 mg/kg, po. The class given is ADME, organism-based. Also noted: dose 50 mg/kg, route oral. As to conditions: in vivo, read-out: beta t1/2 (converted). Put shortly:
as §1

Data set [10] in a line: AUC (0 to infinity) in Sprague-Dawley rat at 10 mg/kg, iv. The data set is classed as ADME, organism-based. Also noted: time infinity, dose 10 mg/kg, route intravenous. The settings on record: plasma. The essentials: as §1
Data set [11] relates to Staphylococcus aureus. As to the kind of experiment: Antimicrobial activity against Staphylococcus aureus ATCC 29213 after 16 to 18 hrs by agar dilution method. The data set is classed as functional.
Data set [12] can be described thus: Clearance in Sprague-Dawley rat at 10 mg/kg, iv. As to conditions: in vivo. The class given is ADME, organism-based. Also noted: dose 10 mg/kg, route intravenous. Put shortly:
as §1

A short description of data set [13]: Elimination half life in Sprague-Dawley rat at 10 mg/kg, iv. The class given is ADME, organism-based. Also noted: dose 10 mg/kg, route intravenous. The settings on record: in vivo, read-out: beta t1/2 (converted). Put shortly: as §1
Data set [14] has as its system Rattus norvegicus. As to the kind of experiment: AUC (0 to infinity) in Sprague-Dawley rat at 50 mg/kg, po. Also noted: time infinity, dose 50 mg/kg, route oral. As to conditions: in vivo. The class given is ADME, organism-based, Plasma. Put shortly:
as §1

A short description of data set [15]: Cmax in Sprague-Dawley rat at 50 mg/kg, po. Also noted: dose 50 mg/kg, route oral. As to conditions: in vivo. The data set is classed as ADME, organism-based. Put shortly:
as §1

Data set [16] has as its system Staphylococcus aureus. As to the kind of experiment: Antimicrobial activity against methicillin-resistant Staphylococcus aureus after 16 to 18 hrs by agar dilution method. The class given is functional.
Data set [17] is described as follows: Oral bioavailability in Sprague-Dawley rat at 10 mg/kg. The class given is ADME, organism-based. The settings on record: in vivo. The essentials:
as §1

In brackets after ≈: the same amount, converted by molar mass.

Take `O=C1O[C@@H](Cn2ccnn2)CN1c1ccc(N2CCN(Cc3ccc([N+](=O)[O-])o3)CC2)c(F)c1`: the MIC in [1] was determined as 0.25 µg/mL (≈ 0.53 µM); in data set [3], 0.06 µg/mL (≈ 0.127 µM); in data set [7], 0.03 µg/mL (≈ 0.0636 µM); in data set [11] it was 0.06 µg/mL (≈ 0.127 µM); in data set [16], 0.06 µg/mL (≈ 0.127 µM). Also, the Cmax was found to be 5440 ng/mL in data set [2] and 16900 ng/mL in data set [15]. The values for the Tmax in [4] and in data set [6] were 0.5 h and 0.25 h, respectively. Moreover, the half-life in data set [5] is 1.51 h; in [9], 1.66 h; in data set [13] it was 1.18 h. The AUC in [8] is 19400 ng·h/mL; in data set [14] it was 139000 ng·h/mL. The area under the curve AUC(0-inf) in data set [10] amounted to 18900 ng·h/mL. Further, the clearance in data set [12] is 16.2 mL/min/kg. The bioavailability in data set [17] came out at 103%.

These data come from ChEMBL document CHEMBL1151774, “Synthesis and biological evaluation of new N-linked 5-triazolylmethyl oxazolidinones” (Eur J Med Chem, 2008).
